In ChEMBL document CHEMBL4340513, “Dual-targeting Rutaecarpine-NO donor hybrids as novel anti-hypertensive agents by promoting release of CGRP” (Eur J Med Chem, 2019):
The source made the active and inactive calls. The calls are words filed in the database; no cut-off is given here.

Tests used:
[1] = tested on: Aorta; assay: Vasodilating activity in Sprague-Dawley rat aortic rings assessed as reduction in phenylephrine-induced contractions; format: functional, tissue-based
How it was run: (§1)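 Thoracic aorta rings (4 mm) from male SD rats (250-300 g, chloral hydrate anesthesia), cleaned of fat and connective tissue and held at 2 g resting force in Krebs' solution. After KCl response, washout and 30 min re-equilibration, rings got L-cysteine (1 µM final, 10 min), then phenylephrine contraction (2 µM final). Cumulative concentration–response curve at 10^-9–10^-6 M final gave EC50. DMSO ≤0.1%.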

[2] = tested on: Aorta; assay: Vasodilating activity in Sprague-Dawley rat aortic rings assessed as reduction in phenylephrine-induced contractions relative to control; format: functional; how it was run: as §1
[3] = tested on: Rattus norvegicus; assay: Increase in CGRP level in Sprague-Dawley rat blood at 20 to 40 mg/kg, ip by ELISA; format: functional, organism-based
How it was run: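 Rat serum CGRP was quantified with a commercial CGRP ELISA kit per the manufacturer. Optical density was read at 450 nm and concentrations were expressed as pg/mL.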

[4] = tested on: Aorta; assay: Vasodilating activity in Sprague-Dawley rat aortic rings assessed as reduction in phenylephrine-induced contractions in presence of L-cysteine and CGRP receptor antagonist CGRP(8 to 37); format: functional, tissue-based
How it was run: (§2)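 SD rat aortic rings were prepared as for the standard ring assay and randomly grouped. They were preincubated 10 min with L-cysteine (1 µM final) alone or with HC030031 (10 µM), capsazepine (10 µM), both, or CGRP(8-37) (10 µM, in water), all final. Phenylephrine contraction (2 µM final) preceded a cumulative concentration–response curve at 10^-9–10^-6 M final. Mean, n = 5.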

[5] = tested on: Aorta; assay: Vasodilating activity in Sprague-Dawley rat aortic rings assessed as reduction in phenylephrine-induced contractions in presence of L-cysteine and TRPV1 antagonist capsazepine; format: functional, tissue-based; how it was run: as §2
[6] = tested on: Rattus norvegicus; assay: Antihypertensive activity in carotid cannulated Sprague-Dawley rat assessed as reduction in diastolic arterial pressure at 20 to 40 mg/kg, ip measured within 2 hrs relative to rutaecarpine; format: functional, organism-based
How it was run: (§3)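 Male SD rats (250-300 g) under sodium pentobarbital (40 mg/kg, 10 mg/kg supplements), kept at 37°C and tracheotomized. The right carotid artery was cannulated to a pressure transducer. Once pressure was stable, compounds suspended in sodium carboxymethyl cellulose were given i.p. at 20 or 40 mg/kg. Arterial pressure was recorded continuously for 2 h to derive its decrease.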

[7] = tested on: Aorta; assay: Vasodilating activity in Sprague-Dawley rat aortic rings assessed as reduction in phenylephrine-induced contractions in presence of L-cysteine and TRPA1 antagonist HC030031; format: functional, tissue-based; how it was run: as §2
[8] = tested on: Rattus norvegicus; assay: Antihypertensive activity in carotid cannulated Sprague-Dawley rat assessed as reduction in systolic arterial pressure at 20 to 40 mg/kg, ip measured within 2 hrs relative to rutaecarpine; format: functional, organism-based; how it was run: as §3
[9] = tested on: Aorta; assay: Vasodilating activity in Sprague-Dawley rat aortic rings assessed as reduction in phenylephrine-induced contractions at 1:1 ratio of test compound to furoxan relative to control; format: functional
[10] = tested on: Aorta; assay: Vasodilating activity in Sprague-Dawley rat aortic rings assessed as reduction in phenylephrine-induced contractions at 1:1 ratio of test compound to furoxan; format: functional, tissue-based

Row | EC50 [1] | SMILES | Emax [2] | other results
1 | 15.2 nM | O=c1c2cc(OCCOCCNCc3c(-c4ccccc4)no[n+]3[O-])ccc2nc2n1CCc1c-2[nH]c2ccccc12 | 81.4% | –
2 | 22500 nM | O=c1c2cc(OCCOCCOCCNCc3c(-c4ccoc4)no[n+]3[O-])ccc2nc2n1CCc1c-2[nH]c2ccccc12 | 30.6% | –
3 | 774 nM | O=c1c2cc(OCCOCCOCCNCc3c(-c4ccccc4)no[n+]3[O-])ccc2nc2n1CCc1c-2[nH]c2ccccc12 | 54.6% | –
4 | 30.7 nM | O=c1c2cc(OCCOCCOCCNCc3c(-c4ccsc4)no[n+]3[O-])ccc2nc2n1CCc1c-2[nH]c2ccccc12 | 73.6% | –
5 | 158 nM | O=c1c2cc(OCCOCCOCCNCc3c(-c4cccc(F)c4)no[n+]3[O-])ccc2nc2n1CCc1c-2[nH]c2ccccc12 | 77.3% | –
6 | 1410 nM | O=c1c2cc(OCCOCCOCCNCc3c(-c4cccc5ccccc45)no[n+]3[O-])ccc2nc2n1CCc1c-2[nH]c2ccccc12 | 45.3% | –
7 | 112 nM | O=c1c2ccccc2nc2n1CCc1c-2[nH]c2ccc(OCCOCCOCCNCc3c(-c4ccccc4)no[n+]3[O-])cc12 | 64.2% | –

Second part, the molecule before the results:

Row | SMILES | EC50 [1] | Emax [2] | other results
8 | O=c1c2ccccc2nc2n1CCc1c-2n(CCOCCOCCNCc2c(-c3ccccc3)no[n+]2[O-])c2ccccc12 | 2040 nM | 43.2% | –
9 | CCOc1ccccc1-c1no[n+]([O-])c1CNCCOCCOCCOc1ccc2nc3n(c(=O)c2c1)CCc1c-3[nH]c2ccccc12 | 116 nM | 69.9% | –
10 | O=c1c2cc(OCc3c(-c4ccccc4)no[n+]3[O-])ccc2nc2n1CCc1c-2[nH]c2ccccc12 | 13.1 nM | 85.2% | Activity [3]: inactive; Activity [4]: inactive; Activity [5]: inactive; Activity [6]: Active; Activity [7]: inactive; Activity [8]: Active
11 | O=c1c2ccccc2nc2n1CCc1c-2[nH]c2ccccc12 [RUTAECARPINE] | 156 nM | 66.3% | Activity [3]: inactive; Emax [9]: 75.3%; EC50 [10]: 29.7 nM
12 | CC(C)c1ccc(-c2no[n+]([O-])c2CNCCOCCOCCOc2ccc3nc4n(c(=O)c3c2)CCc2c-4[nH]c3ccccc23)cc1 | 2590 nM | 40.9% | –
